Source: PubChem BioAssay (several laboratories)
Sampled rows, rich in hits. Any-hit rate of the full collection: about 1.6%.
HSV replic up: HSV replication enhancement | HSV replication augmentation in cells, fold increase | maximum fold increase | actives 0.005% (n = 220,000); in the data active = maximum fold increase above about 1.5; inconclusive = no clear call, values can overlap the other calls; tested in PC3 cells
ABCB1 block: human ABCB1 inhibition, ABCG2 as counter-screen; P08183; CCRF-Adr cells, JC-1 efflux, flow cytometry; inhibition, % at 6.6 µM; actives 0.067% (n = 190,000); in the data active = inhibition above about 40%;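 also: 0% = vehicle and 100% = reference inhibitor; higher value means more JC-1 retained so stronger ABCB1 efflux block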
PKD1 inh: PKD1 (human) kinase inhibition | inhibition, % (test concentration not listed) | PKD1 kinase fluorescence polarization assay | Q15139 | actives 0.056% (n = 200,000); in the data active = inhibition above about 50%
ABCG2 inh: blocks JC-1 efflux by human ABCG2 transporter. Q9UNQ0. IgMXP3 cells, flow cytometry. inhibition, % at 6.6 µM. actives 0.1% (n = 190,000);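 active = inhibition above 80%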;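 also: 0% = DMSO and 100% = nicardipine control wells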
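Test system: ABCG2 IgMXP3 and barcoded ABCB1 CCRF-Adr cell mix; Schedule: cells with compound and JC-1, 10 min at 25 °C, rotating, no wash; Technique: flow cytometry of retained JC-1 fluorescence; Measure: % inhibition of efflux relative to nicardipine and DMSO; Controls: nicardipine high and DMSO low controls.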
PHOSPHO1 block: PHOSPHO1 (human) inhibition; Q8TCT1; actives 1.1% (n = 290,000); inhibition, % at 13.3 µM; recombinant PHOSPHO1, absorbance phosphatase assay; AID 1565; in the data active = inhibition above about 60%
Target sequence (Q8TCT1 whole entry, looked up): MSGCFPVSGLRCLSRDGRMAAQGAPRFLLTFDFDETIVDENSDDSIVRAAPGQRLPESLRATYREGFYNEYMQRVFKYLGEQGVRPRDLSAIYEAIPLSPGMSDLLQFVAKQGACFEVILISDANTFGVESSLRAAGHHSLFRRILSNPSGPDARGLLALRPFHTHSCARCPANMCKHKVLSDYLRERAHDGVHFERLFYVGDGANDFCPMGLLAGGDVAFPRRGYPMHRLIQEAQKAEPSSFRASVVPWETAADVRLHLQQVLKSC
p47phox inh: p47phox (human) inhibition | P14598 | p47phox/p22phox peptide binding, fluorescence polarization, 2 h | inhibition, % at 24.7 µM | actives 0.53% (n = 220,000) | AID 1274;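 active = inhibition above about 30%, limit read from the data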;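 also: 0% = p47phox with labelled peptide and 100% = labelled peptide alone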
Active calls of the source: *; i = inactive; ? = inconclusive; . = no result shown.

SMILES	HSV replic up	ABCB1 block	PKD1 inh	ABCG2 inh	PHOSPHO1 block	p47phox inh
O=C(Cn1c(=S)[nH]c2ccccc21)c1ccccc1	i	1	-5	2	22	-8
O=C1OCCN1CCNCc1cn(-c2ccc(F)cc2)nc1-c1ccccc1Cl	i	0	-3	-1	60*	-8
COc1ccc(O)c(CN2CCC(n3nccc3NC(=O)CCOc3ccccc3)CC2)c1	.	.	.	.	53	.
Cc1ccc(NC(=S)NC2CC3CCC(C2)N3Cc2ccco2)c(C)c1 (stereo not drawn)	i	1	7	3	-7	37*
CCOC(=O)CSc1nnc(N)s1	i	0	-6	0	90*	18
Cc1ccc(-c2cc(C(=O)N3CCN(c4ncccn4)CC3)c3ccccc3n2)cc1	i	4	-17	22	69*	-3
Nn1c(=O)c2ccccc2n2c(SCc3ccccc3)nnc12	i	0	-6	18	2	-1
C=CCn1c(C)cc(C(=O)CSc2nnc(Cc3ccccc3)o2)c1C	i	0	9	2	88*	-8
O=C(O)CCCC(=O)NCc1c(Cl)cccc1Sc1ccc(Cl)cc1	i	.	.	.	3	34*
O=C1Nc2ccc(F)cc2C12Nc1ccccc1-c1nnc(SCc3ccccc3)nc1O2 (stereo not drawn)	i	0	9	2	-5	14
CC(C)(NC(=O)N1CCOCC1)c1cccc(C(C)(C)NC(=O)N2CCOCC2)c1	i	.	6	.	.	.
O=C(O)c1csc(-c2ccc(Cl)cc2)n1	i	1	7	0	48	65*
O=c1c2cc3c(cc2[nH]c(=S)n1Cc1ccco1)OCO3	.	0	-4	21	78*	2
C=C(C)C1CC=C(C)/C(=N/NC(=O)c2ccc(NC(=O)c3cccc(C)c3)cc2)C1 (stereo not drawn)	.	1	-11	7	-14	37*
N#Cc1cccc(NC(=O)CSc2ccc3c4c(cccc24)C(=O)c2ccccc2-3)c1	.	26	2	46	53	40*
Cn1c(=S)c2[nH]c(SCCN3CCCC3)nc2n(C)c1=O	i	.	.	.	25	44*
CS(=O)(=O)c1sc2nc(-c3cccs3)cc(-c3ccccc3)c2c1N	i	1	-12	2	11	-81
COc1ccccc1NC(=O)CSc1nnc(-c2ccc(NC(C)=O)cc2)n1C	i	0	5	1	106*	-4
Cc1sc(NC(=O)CN2CCOCC2)c(C#N)c1C	i	.	.	.	20	-15
CCc1ccc(-n2c(Cn3nc(C(F)(F)F)cc3C)n[nH]c2=S)cc1	i	0	-9	0	89*	-11
COc1cc(/C=C2\NC(=O)NC2=O)cc(Br)c1OC	.	.	.	.	29	.
Cc1ccc(/C=C2\SC(=S)N(CC3CCCO3)C2=O)o1 (stereo not drawn)	i	.	.	.	77*	-27
CCCCC(=O)NNC(=S)NC(=O)CCC	.	2	-5	3	-4	-7
Cc1cc(OC(C)C(=O)NCCN2CCOCC2)c2c(C)cc(=O)oc2c1 (stereo not drawn)	.	.	.	.	45	.
CN(C)c1ccc(/C=C/c2cc[n+]([O-])cc2)cc1	i	0	-2	2	16	-43
SMILES	HSV replic up	ABCB1 block	PKD1 inh	ABCG2 inh	PHOSPHO1 block	p47phox inh
O=C(CCCn1c(=S)[nH]c2cc3c(cc2c1=O)OCO3)N1CCN(c2ccccc2)CC1	i	-1	-4	-2	69*	-1
Cc1ccc(NC2=C(C(=O)c3ccccc3)N(C)S(=O)(=O)c3ccccc32)cc1	?	1	15	5	13	-10
Cc1nn(C)c(C(=O)Nc2ccn(Cc3c(F)c(F)cc(F)c3F)n2)c1[N+](=O)[O-]	.	1	3	15	6	150*
CCCCC(=O)Nc1nc(C)c(-c2csc(Nc3cc(Cl)ccc3OC)n2)s1	i	-1	8	-2	99*	-22
CC(C)OCCCn1c(=NC(=O)c2ccncc2)c(C#N)cc2c(=O)n3ccccc3nc21	i	1	-4	4	98*	-6
CCN(CC)c1cnn(C/C(=N\OC)c2ccc(Cl)cc2)c(=O)c1Br	i	2	7	12	4	4
O=[N+]([O-])c1ccc(Sc2cc[n+]([O-])c3ccccc23)c([N+](=O)[O-])c1	i	.	.	.	42	-11
CCc1ccc(C2CC(=O)N3CN(c4ccccc4)CSC3=C2C#N)cc1 (stereo not drawn)	i	0	-6	-1	86*	-23
Cc1ccc(C(=O)NC2CCCCC2)cc1S(=O)(=O)N1CCCC1	.	.	.	.	11	.
Oc1cncc(Cc2ccccc2)c1	.	.	.	.	-8	.
CCOCCCNc1nc(C)nc2c1nnn2Cc1c(F)cccc1Cl	i	1	-7	4	65*	-6
CC(Cc1cccnc1)NC(=O)c1ccccc1OC1CCN(S(C)(=O)=O)CC1 (stereo not drawn)	i	0	0	0	43	4
CCc1c(C)sc(NC(=O)OC)c1C(=O)N1CCCCC1	.	0	3	-1	29	37*
COc1cc(N=c2ssnc2Cl)cc(OC)c1	i	-1	2	-4	48	11
COC(CN1CCc2c(C)nc3c(C#N)cnn3c21)OC	i	1	-3	7	24	-9
NC(=S)N/N=C\c1c(OCc2ccccc2Cl)ccc2ccccc12	i	3	1	15	16	0
C=CCN(C(=O)Cn1c(C(=O)OC)cc2oc(C)cc21)c1ccccc1	i	0	5	0	74*	-5
CC12CCC(=O)C=C1CCC1C2CCC2(C)C1CC[C@]2(O)C(=O)CO (stereo partly drawn)	.	.	.	.	68*	.
COc1ccccc1NC(=O)c1cc(-c2ccc(C)o2)nc2ccccc12	.	.	.	.	0	.
CCN(CC)C(=O)CSC1=C(C#N)C(c2cccs2)C=C(C)N1 (stereo not drawn)	i	2	-21	4	94*	-4
CCC(C)NC(=O)COC(=O)c1ccccc1OCC(=O)Nc1ccc(Br)cc1 (stereo not drawn)	i	1	-2	21	-41	24
N#Cc1c(NC(=O)CSc2nc3c(c(C(F)(F)F)n2)CCc2ccccc2-3)sc2c1CCCC2	i	-1	-1	-2	29	-29
O=C(CCCn1c(=S)[nH]c2cc3c(cc2c1=O)OCO3)N1CCc2ccccc2C1	i	0	-4	1	-48	-18
Clc1nssc1=Nc1ccc(Br)cc1	i	-6	1	-10	80*	20
Cc1ccc(C)c(S(=O)(=O)Nc2cc(SCC(=O)O)c(O)c3ccccc23)c1	i	-1	2	-4	71*	7
Cc1ccc(-c2ccc(SCC(=O)NC3CCCC3)nn2)cc1	.	.	.	.	38	.
CCn1c(NN)nc2sc3c(c2c1=O)CCC3	?	-1	4	-2	86*	-28
Cc1ccc(NC(=O)CCc2c[nH]c3ccccc23)nc1	.	.	.	.	38	.
